# Scp1 inh: Scp-1 phosphatase inhibitors, primary screen, biochemical, colorimetric, uHTS; Recombinant Scp1, phosphopeptide, malachite green phosphate absorbance; inhibition, % at 20 µM; 340,000 tested, 0.88% active; AID 493091, 2011;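 active means inhibition above about 50% at 20 µM, limit read from the data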;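 further: plate controls were DMSO wells with enzyme for no effect and wells lacking enzyme for full effect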
#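 Times: enzyme reaction 45 min at room temperature, colour 5 min, stabilisation 30 min. Material: SCP-1 catalytic fragment, aa 76-261. Medium: Acidic Tris acetate buffer with magnesium and detergent. Signal: colorimetric free-phosphate detection, absorbance 630 nm. Read-out basis: % inhibition of SCP-1 phosphate liberation. Reagent: Phosphorylated 17-residue peptide substrate.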
# GRK2 inh: compounds blocking aptamer binding on GRK2 – biochemical, human GRK2, bead flow cytometry, HTS, primary screen. FAM-aptamer displacement from GRK2. inhibition of aptamer binding, % at 10 µM. 330,000 tested, 0.59% active. AID 488847, 2010;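 active means inhibition of aptamer binding above 40%, roughly 3 SD of noise, on plates passing a quality check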;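 further: median bead fluorescence of bound FAM aptamer so fluorescent compounds give negative values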
# Target sequence (P25098 whole entry, looked up): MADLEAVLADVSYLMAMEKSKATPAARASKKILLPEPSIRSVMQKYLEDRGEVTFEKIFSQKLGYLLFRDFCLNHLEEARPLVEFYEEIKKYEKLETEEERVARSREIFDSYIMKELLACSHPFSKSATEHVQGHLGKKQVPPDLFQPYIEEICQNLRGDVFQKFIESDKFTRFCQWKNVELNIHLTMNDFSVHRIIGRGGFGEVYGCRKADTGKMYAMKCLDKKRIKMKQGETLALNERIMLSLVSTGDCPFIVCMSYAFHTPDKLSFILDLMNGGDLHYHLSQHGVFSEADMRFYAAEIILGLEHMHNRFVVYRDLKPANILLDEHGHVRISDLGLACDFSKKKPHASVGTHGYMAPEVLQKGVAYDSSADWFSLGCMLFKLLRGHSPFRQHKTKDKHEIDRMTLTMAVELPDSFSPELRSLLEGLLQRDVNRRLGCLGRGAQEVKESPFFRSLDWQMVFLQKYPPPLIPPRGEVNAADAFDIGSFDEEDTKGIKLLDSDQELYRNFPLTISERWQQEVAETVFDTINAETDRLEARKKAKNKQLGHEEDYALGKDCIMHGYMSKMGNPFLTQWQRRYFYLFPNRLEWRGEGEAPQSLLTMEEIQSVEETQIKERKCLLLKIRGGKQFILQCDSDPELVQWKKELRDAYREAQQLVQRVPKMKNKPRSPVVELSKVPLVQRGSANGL
# LMPTP block: LMPTP phosphatase inhibitors, primary screen, biochemical, fluorescence intensity, uHTS | inhibition, % at 20 µM | recombinant LMPTP-A, OMFP fluorogenic substrate | Low molecular weight phosphotyrosine protein phosphatase (Homo sapiens), P24666 | 360,000 tested, 0.22% active;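 active means compounds that cut the enzyme signal by at least half of the control window in the single-dose screen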;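 further: plate controls were DMSO wells with enzyme plus substrate for no effect and substrate without enzyme for full effect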
#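 Buffer or medium: Bis-Tris pH 6.0, DTT, detergent; Assay system: LMPTP-A enzyme; Quantity: 0.625 nM enzyme; Detection: endpoint fluorescence intensity; Times: 50 min dark incubation at room temperature; Controls: substrate-only low control, DMSO enzyme-plus-substrate high control; Doses: single 20 µM dose; Read-out: percent inhibition versus substrate-only and uninhibited controls; Reagent: 400 µM OMFP.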
# DNMT1 inh: human DNMT1 methyltransferase inhibitors, primary screen, biochemical, molecular beacon, fluorescence, HinP1I cleavage, uHTS | 360,000 tested, 0.83% active | inhibition (reported as % activation of signal), % at 10 µM | DNA (cytosine-5)-methyltransferase 1 (Homo sapiens), P26358 | AID 588458, 2011; in the data active means inhibition above about 50%
# SUMO1 PPI mod: modulators of SUMO1 protein-protein interactions, primary screen, biochemical, uHTS. AID 602429, 2012. 360,000 tested, 0.33% active. SUMO1 binding to a labelled peptide, TR-FRET, 1 h. inhibition, % at 20 µM. Small ubiquitin-related modifier 1 (Homo sapiens), P63165; in the data active means inhibition above about 37%
# Target sequence (P63165 whole entry, looked up): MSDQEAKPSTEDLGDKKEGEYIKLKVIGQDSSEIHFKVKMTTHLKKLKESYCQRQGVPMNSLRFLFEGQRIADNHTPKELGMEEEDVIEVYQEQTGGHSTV
# STEP inh: STEP phosphatase inhibitors, primary screen, biochemical, fluorescence intensity, uHTS; recombinant STEP, OMFP fluorogenic substrate; 360,000 tested, 0.25% active; Tyrosine-protein phosphatase non-receptor type 5 (Homo sapiens), P54829; inhibition, % at 20 µM;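 active means inhibition at 20 µM, scaled per plate between control wells, above about 37%, limit read from the data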;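 further: 0% = DMSO with enzyme and substrate and 100% = substrate only without enzyme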
#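 Measure: Control-normalized % inhibition with plate pattern correction | Test system: STEP phosphatase, cell-free reaction | Medium: pH 6.0 Bis-Tris with DTT and Tween 20 | Technique: Fluorescence, 480/540 nm | Times: Reaction 20 min, ambient temperature | Doses: Single compound dose of 20 µM, 1% DMSO final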
# GRK2 CP1: GRK2 aptamer-displacing inhibitors, retest, confirmation, biochemical, cherry pick 1, bead flow cytometry. shares compounds with GRK2 inh. bead-bound GRK2, FAM-aptamer displacement. aptamer displacement, % at 10 µM. 2,000 tested, 4% active;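 active means aptamer displacement above 40%, near three times the noise of non-fluorescent compounds, on plates passing quality checks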;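 further: negative values mostly reflect intrinsic compound fluorescence rather than true enhancement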
# Aptamer quench 1: quenches fluorescent RNA aptamer, GRK2 hit artifact; 110 tested, under 10 active; AID 504521; fluorescence change (kMESF span), kMESF (concentration not given with the values); Fluorescent RNA aptamer beads, quenching, flow cytometry; hits give high values; shares compounds with GRK2 inh;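 active means compounds whose bead fluorescence drops by more than 37 kMESF across the dose range, marking them as dye quenchers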
# Aptamer quench SP: quenches fluorescent RNA aptamer, GRK2 hit artifact | shares compounds with GRK2 inh | Carboxyfluorescein RNA aptamer on beads, flow cytometry quenching; hits give low values | fluorescence response (% of DMSO), % at 10 µM | 2,000 tested, under 10 active | AID 504580;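 active means compounds that quench the bead-bound fluorescent RNA probe, cutting fluorescence to under half of the solvent control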;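 further: counterscreen run without GRK2 so only probe quenching by compound is measured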
# GRK2 confirm 2: GRK2 aptamer-displacing inhibitors, hit retest, confirmation, biochemical, cherry pick 2, bead flow cytometry; shares compounds with GRK2 inh; bead-bound GRK2, FAM-aptamer displacement; inhibition of aptamer binding, % at 10 µM; 360 tested, under 10 active; AID 504782, 2011;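 active means inhibition of aptamer binding above 40%, about triple the noise seen with nonglowing compounds, on plates passing quality control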;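 further: negative values mostly come from compounds that fluoresce themselves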
# FAM quench CP2: aptamer fluorescence quenching in GRK2 counter-screen; shares compounds with GRK2 inh; carboxyfluorescein RNA aptamer beads, flow cytometry quenching; hits give low values; fluorescence response vs DMSO, % at 10 µM; 360 tested, under 10 active; AID 588494;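 active means response vs DMSO under 50%, meaning signal dropped by over half, treated as fluorescence quencher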;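 further: labelled aptamer on streptavidin beads without GRK2 as a quench counter-screen; 100% = bead fluorescence of DMSO wells and lower means quenching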
# Scp-1 conf: Scp-1 phosphatase inhibitors, retest, confirmation, biochemical, colorimetric, single concentration. recombinant SCP-1 catalytic domain, phosphate release, malachite green absorbance. shares compounds with Scp1 inh. AID 540281, 2011. inhibition, % at 20 µM. 2,500 tested, 61% active;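 further: plate controls were DMSO with enzyme for no effect and buffer wells lacking enzyme for full effect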
# MG interference: colorimetric readout interference by compounds, confirmation, artefact control for Scp-1 inhibitor project, biochemical, single concentration; shares compounds with Scp1 inh; Colorimetric interference counterscreen, malachite green absorbance 630 nm; apparent inhibition (interference), % at 20 µM; 2,500 tested, under 10 active;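 further: compounds added after enzyme reaction finished so only phosphate colour detection is probed; plate controls were DMSO wells with completed Scp-1 reaction for no effect and substrate wells lacking enzyme for full effect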
# Scp-1 Tm shift: Scp-1 binding by thermal shift, confirmation, orthogonal assay for Scp-1 inhibitor project, biophysical, differential scanning fluorimetry; shares compounds with Scp1 inh; Recombinant SCP1, Sypro Orange thermal shift Tm; thermal shift relative to vanadate control, % at 40 µM; 1,500 tested, 25% active; AID 540329, 2011;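 active means substances whose mean melting-temperature shift, as a percentage of the reference inhibitor's shift, reaches about 5.3%, limit read from the data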;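 further: 0% = Tm of DMSO wells and 100% = Tm with sodium orthovanadate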
# Numbers without * were called inactive; i = inactive; nt = no result shown. Shown are actives, neighbours in structure and some others; about 2.1% of the full set was active somewhere.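 How the source made its calls, unless noted: active means inhibition of at least 30% at 20 µM; inactive means the rest.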
SMILES,Scp1 inh,GRK2 inh,LMPTP block,DNMT1 inh,SUMO1 PPI mod,STEP inh,GRK2 CP1,Aptamer quench SP,Scp-1 conf,MG interference,Scp-1 Tm shift,others
O=C(Nc1ccc2c(c1)CCC2)c1ncoc1-c1ccccc1F,-3.8,nt,3.0,-1.8,6.0,0.3,nt,nt,nt,nt,nt,
COC(=O)[C@@]12C[C@@H](CC(=O)NCc3cccc4ccccc34)C(=O)N(Cc3ccccc3)C1=CCC(C)(C)C2,nt,nt,7.0,nt,-1.9,nt,nt,nt,nt,nt,nt,
O=C(CSc1nc2[nH]ncc2c(=O)n1-c1ccccc1Br)NCc1ccco1,-10.7,2.0,1.0,-3.6,0.4,-2.4,nt,nt,nt,nt,nt,GRK2 confirm 2=9.0;FAM quench CP2=99.0
O=C(COC(=O)c1ccc(OC(F)(F)F)cc1)Nc1ncccn1,81.8*,41.0*,-0.6,20.0,10.8,-1.8,2.7,94.2,49.2*,-6.2,-4.6,
Cc1ccc(NC(=O)CS(=O)CC(=O)Nc2ccc(N3CCOCC3)cc2)cc1Cl (stereo not given),96.9*,70.0*,2.2,-3.3,1.2,22.2,-4.3,91.0,69.7*,-19.7,2.5,
C=CCn1c(SCC(=O)NCC)nc2sc3c(c2c1=O)CCC3,-3.6,0.0,-0.9,0.8,4.2,-2.0,nt,nt,nt,nt,nt,GRK2 confirm 2=-23.0;FAM quench CP2=101.0
O=C(O)CC/C(=C/c1cccc(NC(=O)c2ccccc2Cl)c1)c1nc2ccccc2s1,-1.0,nt,0.7,-22.2,-5.4,-2.5,nt,nt,nt,nt,nt,
COC(=O)c1c(C)cc(O)cc1O,-4.0,0.0,-1.0,-2.1,5.1,1.3,nt,nt,nt,nt,nt,
COc1ccc(Cc2c(C(C)(C)C)nc3ccc(C)cn23)c(C)c1,nt,nt,2.1,9.5,-1.0,0.5,nt,nt,nt,nt,nt,
Cc1onc(-c2ccccc2)c1C(=O)NCC1CCCO1 (stereo not given),-4.8,91.0*,-0.2,2.7,-0.9,-2.9,-2.0,98.8,nt,nt,nt,
Cc1ccc(-c2cnc3ccccc3n2)cc1C,-4.2,0.0,1.6,0.3,-21.8,-0.3,2.0,101.0,nt,nt,nt,
S=C(c1ccc(Br)cc1)N1CCCC1,-12.1,0.0,-1.2,-0.6,2.5,1.2,nt,nt,nt,nt,nt,
COc1ccccc1N1CCN(C(=O)C(C)CS(=O)(=O)c2ccc3c(c2)NC(=O)CS3)CC1 (stereo not given),58.8*,54.0*,0.3,42.9,28.6,6.7,nt,nt,63.2*,-1.9,-1.0,GRK2 confirm 2=i;FAM quench CP2=104.0
O=C(O)c1cc(-c2ccc(/C=C3\NC(=O)N(c4ccccc4)C3=O)o2)ccc1Cl,72.6*,86.0*,-1.2,56.9*,8.8,40.2*,19.9,102.1,55.3*,-8.5,9.1*,
O=C(COC(=O)Cc1cccc(C(F)(F)F)c1)NCc1ccco1,76.6*,57.0*,1.0,91.9*,10.9,8.3,32.2,99.2,67.9*,-8.4,-0.1,
Cc1ccc(C2C3=C(CCCC3=O)Nc3nc(SCC(=O)NCc4ccco4)[nH]c(=O)c32)cc1 (stereo not given),-7.3,2.0,1.4,2.7,6.6,0.3,nt,nt,nt,nt,nt,GRK2 confirm 2=14.3;FAM quench CP2=101.0
CC1CCCC(C)N1C(=O)COC(=O)/C=C/c1ccc(Br)o1 (stereo not given),92.3*,43.0*,5.0,24.9,9.6,5.7,6.8,98.0,58.0*,-12.9,-5.7,
c1ccc(Cn2ncc3ccccc32)cc1,-2.6,26.0,-0.8,0.2,-1.7,0.6,1.5,98.2,nt,nt,nt,
COc1cc([N+](=O)[O-])cc2sc(NC(C)=O)nc12,11.8,66.0*,-0.8,-0.4,-36.5,0.1,0.3,95.5,nt,nt,nt,
COc1ccccc1CNS(=O)(=O)c1ccc2[nH]cc(C(=O)O)c(=O)c2c1,54.8*,59.0*,0.8,85.8*,3.8,18.2,55.6*,91.2,47.0*,-2.1,0.0,Aptamer quench 1=-46.9
COc1ccc(C(=O)Nc2ccc(Nc3ccccc3)cc2)cc1OC,-14.6,86.0*,-1.6,-20.3,4.2,-0.3,0.1,101.4,nt,nt,nt,
O=C(O)C1CCCCC1C(=O)Nc1cccc(Br)c1 (stereo not given),84.2*,86.0*,60.7*,102.6*,12.4,98.3*,92.9*,91.5,63.2*,-14.5,-25.2,Aptamer quench 1=0.2
Cc1cccc(S(=O)(=O)NC(=O)C2(C)CCN2C(=O)Cc2ccc(Cl)cc2Cl)c1 (stereo not given),nt,nt,-0.9,6.0,4.9,1.1,nt,nt,nt,nt,nt,
COc1ccc(Cn2c(=O)[nH]c3cc(C(=O)N4CCN(c5ccc(OC)cc5)CC4)ccc3c2=O)cc1,-4.8,0.0,-0.6,4.0,6.2,-2.0,nt,nt,nt,nt,nt,

# Source: PubChem (several laboratories)
